Results reported in ChEMBL document CHEMBL3774376, “Synthesis, and anticonvulsant activity of new amides derived from 3-methyl- or 3-ethyl-3-methyl-2,5-dioxo-pyrrolidin-1-yl-acetic acids” (Bioorg Med Chem, 2016).
The source made the active and inactive calls. The calls are words filed in the database; no cut-off is given here.

Assays:
Mus musculus [1] = organism: Mus musculus; assay: Protection index, ratio of TD50 for CD1 albino mouse to ED50 for protection against maximal electroshock-induced seizures in CD1 albino mouse
Summary of the method: (§1)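 Quantitation in male CD-1 mice dosed ip at the previously estimated time of peak effect. Seizures were induced by MES or by sc pentylenetetrazole 85 mg/kg; rotarod at 10 rpm assessed motor impairment. Groups of six, at least three doses giving 10-90% effect.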

Mus musculus [2] = assay: Antinociceptive activity in CD1 albino mouse assessed as reduction of formalin-induced licking response in inflammatory phase at 75.60 mg/kg, ip preincubated for 4 hrs measured after 15 to 20 mins; assay type: functional; set-up: scale not given: the % may be the effect or the level left
Mus musculus [3] = assay: Anticonvulsant activity in ip dosed CD1 albino mouse assessed as protection against maximal electroshock-induced seizures; assay type: functional
Rattus norvegicus = organism: Rattus norvegicus; assay: Displacement of [3H]BTX from voltage-sensitive Na+ channel site 2 in rat cerebral cortex synaptoneurosomes at 100 uM after 60 mins by liquid scintillation spectroscopic analysis; assay type: tissue-based
Summary of the method: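 Cerebral cortex synaptoneurosomes from rat, tested at 100 µM for inhibition of specific [3H]BTX binding to the voltage-sensitive Na+ channel site 2. Reported as % inhibition of control specific binding; run commercially.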

Mus musculus [4] = assay: Neurotoxicity in CD1 albino mouse assessed as acute motor impairment at 300 mg/kg, ip measured after 0.5 hrs by rotarod test; assay type: toxicity, organism-based; details: in vivo
Summary of the method: (§2)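 Male CD-1 mice given 30, 100 or 300 mg/kg ip in 0.5% methylcellulose, tested at 0.5 and 4 h. Motor impairment was scored as failure to keep balance for at least 1 min on a rod rotating at 10 rpm. Minimum dose causing impairment reported.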

Mus musculus [5] = assay: Anticonvulsant activity in CD1 albino mouse assessed as protection against subcutaneous pentylenetetrazole-induced seizures at 100 to 300 mg/kg, ip after 0.5 hrs; assay type: functional; details: CD1, 0.5 h, read-out: MED
Summary of the method: (§3)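 Male CD-1 mice (16-26 g), compounds ip in 0.5% methylcellulose/water at 30, 100 or 300 mg/kg, 3-4 per group. At 0.5 or 4 h, pentylenetetrazole 85 mg/kg was injected sc. Protection was absence of clonic convulsions (at least 5 s) over a 30 min observation. Minimum active dose recorded.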

Mus musculus [6] = assay: Antinociceptive activity in CD1 albino mouse assessed as reduction of formalin-induced licking response in inflammatory phase at 75.60 mg/kg, ip preincubated for 4 hrs measured after 25 to 30 mins; assay type: functional; set-up: scale not given: the % may be the effect or the level left
Mus musculus [7] = assay: Anticonvulsant activity in ip dosed CD1 albino mouse assessed as protection against subcutaneous pentylenetetrazole-induced seizures; assay type: functional; summary of the method: as §1
Mus musculus [8] = assay: Neurotoxicity in CD1 albino mouse assessed as acute motor impairment at 300 mg/kg, ip after 4 hrs by rotarod test; assay type: toxicity, organism-based; details: in vivo; summary of the method: as §2
Mus musculus [9] = assay: Antinociceptive activity in CD1 albino mouse assessed as reduction of formalin-induced licking response in inflammatory phase at 75.60 mg/kg, ip preincubated for 4 hrs measured after 20 to 25 mins; assay type: functional; set-up: scale not given: the % may be the effect or the level left
Mus musculus [10] = assay: Protection index, ratio of TD50 for CD1 albino mouse to ED50 for protection against subcutaneous pentylenetetrazole-induced seizures in CD1 albino mouse; summary of the method: as §1
Mus musculus [11] = assay: Local anesthetic activity in CD1 albino mouse assessed prolongation of time reaction at 2 % concentration after 20 secs by tail immersion test relative to vehicle control; assay type: functional
Summary of the method: (§4)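 Compound at 1 or 2% in 0.5% methylcellulose, injected sc (0.2 ml) about 1 cm from the tail root of male CD-1 mice. After 15 min, the distal 3 cm of the tail was immersed in 50 ± 0.5 °C water and withdrawal time measured, cut off at 20 s. n=8; mean ± SEM; % prolongation relative to vehicle.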

Mus musculus [12] = assay: Anticonvulsant activity in CD1 albino mouse assessed as protection against maximal electroshock-induced seizures at 100 to 300 mg/kg, ip after 0.5 hrs; assay type: functional; details: read-out: MED
Mus musculus [13] = assay: Anticonvulsant activity in ip dosed CD1 albino mouse assessed as time to peak effect; assay type: functional; summary of the method: as §1
Mus musculus [14] = assay: Antinociceptive activity in CD1 albino mouse assessed as reduction of formalin-induced licking response in neurogenic phase at 75.60 mg/kg, ip preincubated for 4 hrs measured after 5 mins; assay type: functional; set-up: scale not given: the % may be the effect or the level left
Mus musculus [15] = assay: Anticonvulsant activity in CD1 albino mouse assessed as protection against maximal electroshock-induced seizures at 100 to 300 mg/kg, ip after 4 hrs; assay type: functional; details: read-out: MED
[16] = Neurotoxicity in ip dosed CD1 albino mouse assessed as acute motor impairment by rotarod test; assay type: toxicity, organism-based; details: in vivo; summary of the method: as §1
Mus musculus [17] = assay: Anticonvulsant activity in CD1 albino mouse assessed as protection against subcutaneous pentylenetetrazole-induced seizures at 100 to 300 mg/kg, ip after 4 hrs; assay type: functional; details: CD1, 4 h, read-out: MED; summary of the method: as §3
Mus musculus [18] = assay: Antinociceptive activity in CD1 albino mouse assessed as reduction of formalin-induced licking response in inflammatory phase at 82.74 mg/kg, ip preincubated for 30 mins measured after 25 to 30 mins; assay type: functional; set-up: scale not given: the % may be the effect or the level left
Mus musculus [19] = assay: Antinociceptive activity in CD1 albino mouse assessed as reduction of formalin-induced licking response in inflammatory phase at 82.74 mg/kg, ip preincubated for 30 mins measured after 15 to 20 mins; assay type: functional; set-up: scale not given: the % may be the effect or the level left
Mus musculus [20] = assay: Antinociceptive activity in CD1 albino mouse assessed as reduction of formalin-induced licking response in neurogenic phase at 82.74 mg/kg, ip preincubated for 30 mins measured after 5 mins; assay type: functional; set-up: scale not given: the % may be the effect or the level left
Mus musculus [21] = assay: Antinociceptive activity in CD1 albino mouse assessed as reduction of formalin-induced licking response in inflammatory phase at 82.74 mg/kg, ip preincubated for 30 mins measured after 20 to 25 mins; assay type: functional; set-up: scale not given: the % may be the effect or the level left
Mus musculus [22] = assay: Anticonvulsant activity in CD1 albino mouse assessed as protection against subcutaneous pentylenetetrazole-induced seizures at 300 mg/kg, ip after 4 hrs; assay type: functional, organism-based; summary of the method: as §3
Mus musculus [23] = assay: Neurotoxicity in CD1 albino mouse assessed as acute motor impairment at 100 to 300 mg/kg, ip after 4 hrs by rotarod test; assay type: toxicity, organism-based; details: in vivo; summary of the method: as §2
Mus musculus [24] = assay: Neurotoxicity in CD1 albino mouse assessed as acute motor impairment at 100 to 300 mg/kg, ip after 0.5 hrs by rotarod test; assay type: toxicity, organism-based; details: in vivo; summary of the method: as §2
Mus musculus [25] = assay: Anticonvulsant activity in CD1 albino mouse assessed as protection against maximal electroshock-induced seizures at 300 mg/kg, ip after 0.5 hrs; assay type: functional, organism-based
Mus musculus [26] = assay: Anticonvulsant activity in CD1 albino mouse assessed as protection against maximal electroshock-induced seizures at 300 mg/kg, ip after 4 hrs; assay type: functional, organism-based
Mus musculus [27] = assay: Local anesthetic activity in CD1 albino mouse assessed prolongation of time reaction at 1 % concentration after 20 secs by tail immersion test relative to vehicle control; assay type: functional; summary of the method: as §4

CC1CC(=O)N(CC(=O)N2CCN(c3ccc(Cl)c(Cl)c3)CC2)C1=O (centres undefined)
Ratio TD50/ED50 (Mus musculus [1]): 3.48
Activity (Mus musculus [2]): 100%
ED50 (Mus musculus [3]): 75.6 mg/kg
inhibition (Rattus norvegicus): 33.4%
Activity (Mus musculus [4]): Non-toxic
minimal effective dose (Mus musculus [5]): 100 mg/kg
Activity (Mus musculus [6]): 95%
ED50 (Mus musculus [7]): 54.1 mg/kg
Activity (Mus musculus [8]): Non-toxic
Activity (Mus musculus [9]): 95%
Ratio TD50/ED50 (Mus musculus [10]): 4.86
Activity (Mus musculus [11]): 14%
minimal effective dose (Mus musculus [12]): 300 mg/kg
Time (Mus musculus [13]): 1 h
Activity (Mus musculus [14]): 61%
minimal effective dose (Mus musculus [15]): 100 mg/kg
TD50 [16]: 263 mg/kg
minimal effective dose (Mus musculus [17]): 100 mg/kg

CC1CC(=O)N(CC(=O)N2CCN(c3cccc(Cl)c3)CC2)C1=O (centres undefined)
Ratio TD50/ED50 (Mus musculus [1]): 3.91
Activity (Mus musculus [18]): 96%
ED50 (Mus musculus [3]): 82.7 mg/kg
Activity (Mus musculus [19]): 98%
inhibition (Rattus norvegicus): 28.5%
Activity (Mus musculus [4]): Non-toxic
minimal effective dose (Mus musculus [5]): 100 mg/kg
Activity (Mus musculus [20]): 67%
ED50 (Mus musculus [7]): 40.3 mg/kg
Activity (Mus musculus [8]): Non-toxic
Ratio TD50/ED50 (Mus musculus [10]): 8
Activity (Mus musculus [11]): 17%
minimal effective dose (Mus musculus [12]): 100 mg/kg
Activity (Mus musculus [21]): 100%
Time (Mus musculus [13]): 1 h
Activity (Mus musculus [22]): inactive
minimal effective dose (Mus musculus [15]): 300 mg/kg
TD50 [16]: 323 mg/kg

CC1CC(=O)N(CC(=O)N2CCN(c3cccc(C(F)(F)F)c3)CC2)C1=O (centres undefined)
minimal effective dose (Mus musculus [5]): 300 mg/kg
MTC (Mus musculus [23]): 300 mg/kg
minimal effective dose (Mus musculus [12]): 100 mg/kg
Activity (Mus musculus [22]): inactive
minimal effective dose (Mus musculus [15]): 100 mg/kg
MTC (Mus musculus [24]): 300 mg/kg

CC1CC(=O)N(CC(=O)N2CCN(c3cccc(Cl)c3Cl)CC2)C1=O (centres undefined)
Activity (Mus musculus [4]): Non-toxic
minimal effective dose (Mus musculus [5]): 100 mg/kg
ED50 (Mus musculus [7]): 74.7 mg/kg
Activity (Mus musculus [8]): Non-toxic
Ratio TD50/ED50 (Mus musculus [10]): 4.6
Activity (Mus musculus [25]): inactive
Activity (Mus musculus [26]): inactive
Time (Mus musculus [13]): 1 h
TD50 [16]: 343 mg/kg
minimal effective dose (Mus musculus [17]): 100 mg/kg

Cc1cccc(C)c1NC(=O)C1CCCCN1C (centres undefined) [MEPIVACAINE]
Activity (Mus musculus [11]): 116.67%
Activity (Mus musculus [27]): 94.63%
